Source: publication PMC4417838 (International Journal for Parasitology: Drugs and Drug …, 2015)
In brackets after ≈: the same amount, converted by molar mass. Entries after “also recorded” stand apart in the source; their conditions may differ. Read-outs that look alike come from different tables or passages of the source.

Tests used:
Stability observation = type: physicochemical
[1] = tested on: P. falciparum strain NF54; assay: Malstat assay, growth inhibition of P. falciparum NF54; type: cell-based, Plasmodium falciparum; conditions: for Selectivity index SI (NF54): CC50 (MCF7)/IC50 (NF54); for times more potent than tryptanthrin: CQ-sensitive strain; for IC50: Plasmodium falciparum; for gain in activity over the parent compound tryptanthrin: mono-derivatization at position 8, strain not stated
P. falciparum strain Dd2 = assay: Malstat assay, growth inhibition of P. falciparum Dd2; type: cell-based, Plasmodium falciparum; conditions: for Selectivity index SI (Dd2): CC50 (MCF7)/IC50 (Dd2); for IC50: Plasmodium falciparum, DD2, read-out: Mean IC50 ± SD Dd2
MTT cytotoxicity assay = type: cell-based; conditions: human, MCF-7 cells
[2] = tested on: P. falciparum NF54 mature gametocytes; assay: Exflagellation assay; type: cell-based, Plasmodium falciparum; conditions: compound at IC90 concentration, 15 min and 24 h incubation
Summary of the method: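 Mature NF54 gametocyte cultures (from day 13) were split into two flasks, one with test compound and one with DMSO only. Aliquots taken after 15 min at 37 °C and after 24 h were activated with xanthurenic acid for 15 min, pelleted, and resuspended in medium containing 100 µM xanthurenic acid. Exflagellation centres were counted in 30 fields relative to the DMSO control. The experiment was run twice, on separately seeded cultures.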

Solubility in DMSO = type: physicochemical; conditions: organic solvent or mixture
[3] = tested on: P. falciparum NF54 gametocytes; assay: Gametocyte toxicity test; type: cell-based, Plasmodium falciparum; conditions: nanomolar concentrations, positive control
Summary of the method: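 NF54 was seeded at 1–2% parasitemia and 5% hematocrit in RPMI/HEPES/hypoxanthine/bicarbonate with 10% human serum, under 5% O2/5% CO2/90% N2 at 37 °C, with medium changed daily. Stage II gametocytes were plated in triplicate with compound for 48 h, then kept in compound-free medium to day 7. Stage IV–V gametocytes per 1000 erythrocytes were counted on Giemsa smears and normalised to the DMSO control; means were compared by one-way ANOVA with Tukey's test.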

[4] = NF54, read-out: Mean IC50 ± SD NF54
[5] = DD2|NF54, read-out: IC50 (considered not effective)

| Structure (SMILES) | Selectivity index SI (NF54) [1] | IC50 [1, 4] | Selectivity index SI (Dd2) (P. falciparum strain Dd2) | IC50 (P. falciparum strain Dd2) | CC50 (MTT cytotoxicity assay) | further results |
| --- | --- | --- | --- | --- | --- | --- |
| O=C1c2ccccc2-n2c1nc1ccc([N+](=O)[O-])cc1c2=O [2-Nitrotryptanthrin] | – | – | – | – | – | stability (Stability observation): highly unstable |
| O=C1c2cc(Br)ccc2-n2c1nc1cc(Cl)ccc1c2=O [BT1, 8-Bromo-3-chloro-indolo [2,1-b] quinazoline-6,12-dione] | 66 | 36 ± 17 nM | 10 | 238 ± 80 nM | 2380 ± 1 nM | times more potent than tryptanthrin [1]: at least 5 |
| O=C1c2cc(Br)ccc2-n2c1nc1ccc(Cl)cc1c2=O [BT2, 8-Bromo-2-chloro-indolo [2,1-b] quinazoline-6,12-dione] | >2000 | 36 ± 24 nM | >800 | 123 ± 62 nM | > 100000 nM | times more potent than tryptanthrin [1]: at least 5 |
| COc1cc2nc3n(c(=O)c2cc1OC)-c1ccc(Br)cc1C3=O [BT3, 8-Bromo-2,3-dimethoxy-indolo[2,1-b]quinazoline-6,12-dione] | >1000 | 88 ± 41 nM | >100 | 761 ± 194 nM | > 100000 nM | – |
| O=C(O)c1ccc2c(=O)n3c(nc2c1)C(=O)c1cc(Br)ccc1-3 [BT4, 8-Bromo-6,12-dioxo-6,12-dihydro-indolo[2,1-b] quinazoline-3-carboxylic acid] | – | > 50000 nM | – | > 50000 nM | 71000 ± 39700 nM | IC50 [1, 5]: > 50000 nM |
| COC(=O)c1ccc2c(=O)n3c(nc2c1)C(=O)c1cc(Br)ccc1-3 [BT5, 8-Bromo-6,12-dioxo-6,12-dihydro-indolo[2,1-b] quinazoline-3-carboxylic acid methylester] | 70.9 | 162 ± 93 nM | 40 | 287 ± 24 nM | 11500 ± 5420 nM | – |
| CCN(CC)CCCC(C)Nc1ccnc2cc(Cl)ccc12 (stereo not drawn) [CQ, Chloroquine, reference compound] | – | 21 ± 2 nM | – | 294 ± 30 nM | > 100000 nM | times more potent against CQ-sensitive strain compared with the resistant strain ([1]; CQ-sensitive versus CQ-resistant strain): 13; IC50 ([1]; NF54): 20 nM |
| Cc1ccc2c(c1)C(=O)c1nc3ccccc3c(=O)n1-2 [Compound T1, 8-Methyl-indolo [2,1-b] quinazoline-6,12-dione] | >1000 | 85 ± 37 nM | >400 | 216 ± 116 nM | > 100000 nM | gain in activity over the parent compound tryptanthrin [1]: approximately three times |
| O=C1c2cc(Br)ccc2-n2c1nc1ccccc1c2=O [Compound T2, 8-Bromo-indolo [2,1-b] quinazoline-6,12-dione] | 129.3 | 81 ± 8 nM | 110.2 | 95 ± 58 nM | 10500 ± 1520 nM | gain in activity over the parent compound tryptanthrin [1]: approximately three times |
| Cc1cccc2c1C(=O)c1nc3ccccc3c(=O)n1-2 [Compound T3, 7-Methyl-indolo [2,1-b] quinazoline-6,12-dione] | 39.2 | 450 ± 98 nM | 29.3 | 602 ± 115 nM | 17600 ± 300 nM | – |
| O=C1c2cc([N+](=O)[O-])ccc2-n2c1nc1ccccc1c2=O [Compound T4, 8-Nitro-indolo [2,1-b] quinazoline-6,12-dione] | 45.1 | 106 ± 38 nM | 29 | 165 ± 55 nM | 4780 ± 490 nM | gain in activity over the parent compound tryptanthrin [1]: approximately three times |
| O=C1c2cc(F)ccc2-n2c1nc1ccccc1c2=O [Compound T6, 8-Fluoro-indolo [2,1-b] quinazoline-6,12-dione] | 306.5 | 57 ± 10 nM | 175.6 | 100 ± 15 nM | 17500 ± 650 nM | times more potent than tryptanthrin [1]: at least 5; gain in activity over the parent compound tryptanthrin [1]: approximately three times |
| O=C1c2cc(Cl)ccc2-n2c1nc1ccccc1c2=O [Compound T7, 8-Chloro-indolo [2,1-b] quinazoline-6,12-dione] | 286.1 | 95 ± 33 nM | 158.5 | 172 ± 18 nM | 27200 ± 6680 nM | gain in activity over the parent compound tryptanthrin [1]: approximately three times |
| O=C1c2ccccc2-n2c1nc1cc(Cl)ccc1c2=O [Compound T8, 3-Chloro-indolo [2,1-b] quinazoline-6,12-dione] | 186 | 92 ± 3 nM | 103.5 | 165 ± 81 nM | 17100 ± 4260 nM | reduction of exflagellation of microgametes [2]: neither tryptanthrin nor T8 were able to significantly inhibit the exflagellation; also recorded: no influence on exflagellation |
| O=C1c2cc([N+](=O)[O-])ccc2-n2c1nc1cc(Cl)ccc1c2=O [NT1, 3-Chloro-8-nitro-indolo [2,1-b] quinazoline-6,12-dione] | 155.9 | 33 ± 4 nM | 168.7 | 31 ± 5 nM | 5150 ± 110 nM | times more potent than tryptanthrin [1]: at least 5; IC50 ([1]; NF54): 30 nM; times more active than tryptanthrin (P. falciparum strain Dd2; CQ-resistant strain): 3.3; solubility (Solubility in DMSO): 10 mM (≈ 3280 µg/mL) |
| O=C1c2cc([N+](=O)[O-])ccc2-n2c1nc1ccc(Cl)cc1c2=O [NT2, 2-Chloro-8-nitro-indolo [2,1-b] quinazoline-6,12-dione] | 96.7 | 129 ± 22 nM | 136.5 | 91 nM | 12500 ± 230 nM | – |
| COc1cc2nc3n(c(=O)c2cc1OC)-c1ccc([N+](=O)[O-])cc1C3=O [NT3, 2,3-Dimethoxy-8-nitro-indolo [2,1-b] quinazoline-6,12-dione] | 53.6 | 283 ± 93 nM | 113.2 | 134 ± 47 nM | 15200 ± 4410 nM | – |
| O=C(O)c1ccc2c(=O)n3c(nc2c1)C(=O)c1cc([N+](=O)[O-])ccc1-3 [NT4, 8-Nitro-6,12-dioxo-6,12-dihydro-indolo[2,1-b]quinazoline-3-carboxylic acid] | – | > 50000 nM | – | > 50000 nM | > 100000 nM | IC50 [1, 5]: > 50000 nM |
| COC(=O)c1ccc2c(=O)n3c(nc2c1)C(=O)c1cc([N+](=O)[O-])ccc1-3 [NT5, 8-Nitro-6,12-dioxo-6,12-dihydro-indolo[2,1-b] quinazoline-3-carboxylic acid methyl ester] | 71.7 | 167 ± 67 nM | 72.1 | 166 ± 36 nM | 12000 ± 500 nM | – |
| O=C1c2cc([N+](=O)[O-])ccc2-n2c1nc1cc(Br)ccc1c2=O [NT6, 3-Bromo-8-nitro-indolo [2,1-b] quinazoline-6,12-dione] | 243.3 | 72 ± 23 nM | 174 | 101 ± 68 nM | 17500 ± 770 nM | – |
| O=C1c2ccccc2-n2c1nc1ccccc1c2=O [TRYP, indolo-[2,1-b]-quinazoline-6, 12-Dione, reference compound] | – | 288 ± 87 nM | – | 114 ± 17 nM | 45900 ± 700 nM | – |
| CC[C@H](C)[C@H](NC(=O)[C@H]([C@@H](C)CC)N(C)C(C)=O)C(=O)N[C@H](C(=O)N[C@@H](CC(C)C)C(=O)[C@@]1(C)CO1)[C@@H](C)O [epoxomicin] | – | – | – | – | – | effect on gametocytes in culture [3]: fully eliminate the gametocytes |
